# Experiments:
# [1] = molecular target: T1, Toll-like receptor 9 (Homo sapiens) (UniProt Q9NR96); test: Induction of TLR9-mediated immune stimulation in human PBMC assessed as IL1Ralpha production at 2 ug/ml after 24 hrs by luminex multiplex assay (RVb = 0.12 +/- 0.03 ng/ml)
# T1 sequence (whole entry): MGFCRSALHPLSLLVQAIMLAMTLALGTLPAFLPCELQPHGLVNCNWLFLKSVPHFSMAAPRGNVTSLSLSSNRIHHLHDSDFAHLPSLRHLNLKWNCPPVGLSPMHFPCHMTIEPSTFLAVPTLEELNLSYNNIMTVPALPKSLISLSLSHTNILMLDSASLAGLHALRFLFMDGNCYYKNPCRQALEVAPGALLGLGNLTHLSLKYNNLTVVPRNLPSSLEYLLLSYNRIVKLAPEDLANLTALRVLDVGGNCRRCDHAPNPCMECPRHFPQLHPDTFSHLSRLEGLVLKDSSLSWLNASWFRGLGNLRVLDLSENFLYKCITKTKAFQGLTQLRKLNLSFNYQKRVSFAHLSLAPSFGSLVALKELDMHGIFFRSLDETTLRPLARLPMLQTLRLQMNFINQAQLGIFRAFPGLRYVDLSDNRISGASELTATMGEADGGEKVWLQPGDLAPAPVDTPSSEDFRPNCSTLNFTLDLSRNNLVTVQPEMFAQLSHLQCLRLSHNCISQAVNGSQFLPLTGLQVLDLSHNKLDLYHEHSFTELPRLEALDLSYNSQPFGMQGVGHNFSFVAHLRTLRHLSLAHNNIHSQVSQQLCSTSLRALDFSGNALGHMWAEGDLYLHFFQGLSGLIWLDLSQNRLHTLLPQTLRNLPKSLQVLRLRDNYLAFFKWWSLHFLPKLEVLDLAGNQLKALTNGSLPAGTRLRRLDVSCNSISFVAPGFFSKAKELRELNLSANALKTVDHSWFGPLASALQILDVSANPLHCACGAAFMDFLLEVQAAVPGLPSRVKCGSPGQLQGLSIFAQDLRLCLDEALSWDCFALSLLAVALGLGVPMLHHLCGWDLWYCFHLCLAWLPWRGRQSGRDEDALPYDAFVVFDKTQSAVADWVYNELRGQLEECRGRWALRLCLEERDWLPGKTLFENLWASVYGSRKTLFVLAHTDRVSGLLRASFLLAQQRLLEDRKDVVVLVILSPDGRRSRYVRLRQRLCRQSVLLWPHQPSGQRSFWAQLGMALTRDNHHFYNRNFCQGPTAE
# [2] = molecular target: T1, Toll-like receptor 9 (Homo sapiens); test: Induction of TLR9-mediated immune stimulation in human PBMC assessed as MIP1beta production at 2 ug/ml after 24 hrs by luminex multiplex assay (RVb = 0.03 +/- 0.02 ng/ml)
# [3] = molecular target: T1, Toll-like receptor 9 (Homo sapiens); test: Induction of TLR9-mediated immune stimulation in human PBMC assessed as IL12 production at 2 ug/ml after 24 hrs by luminex multiplex assay (RVb = 0.00 ng/ml)
# [4] = molecular target: T2, Toll-like receptor 9 (Mus musculus) (UniProt Q9EQU3); test: Activation of mouse TLR9 expressed in HEK293 cells assessed as induction of NF-kappaB activity after 18 hrs by SEAP assay; type: cell-based
# T2 sequence (whole entry): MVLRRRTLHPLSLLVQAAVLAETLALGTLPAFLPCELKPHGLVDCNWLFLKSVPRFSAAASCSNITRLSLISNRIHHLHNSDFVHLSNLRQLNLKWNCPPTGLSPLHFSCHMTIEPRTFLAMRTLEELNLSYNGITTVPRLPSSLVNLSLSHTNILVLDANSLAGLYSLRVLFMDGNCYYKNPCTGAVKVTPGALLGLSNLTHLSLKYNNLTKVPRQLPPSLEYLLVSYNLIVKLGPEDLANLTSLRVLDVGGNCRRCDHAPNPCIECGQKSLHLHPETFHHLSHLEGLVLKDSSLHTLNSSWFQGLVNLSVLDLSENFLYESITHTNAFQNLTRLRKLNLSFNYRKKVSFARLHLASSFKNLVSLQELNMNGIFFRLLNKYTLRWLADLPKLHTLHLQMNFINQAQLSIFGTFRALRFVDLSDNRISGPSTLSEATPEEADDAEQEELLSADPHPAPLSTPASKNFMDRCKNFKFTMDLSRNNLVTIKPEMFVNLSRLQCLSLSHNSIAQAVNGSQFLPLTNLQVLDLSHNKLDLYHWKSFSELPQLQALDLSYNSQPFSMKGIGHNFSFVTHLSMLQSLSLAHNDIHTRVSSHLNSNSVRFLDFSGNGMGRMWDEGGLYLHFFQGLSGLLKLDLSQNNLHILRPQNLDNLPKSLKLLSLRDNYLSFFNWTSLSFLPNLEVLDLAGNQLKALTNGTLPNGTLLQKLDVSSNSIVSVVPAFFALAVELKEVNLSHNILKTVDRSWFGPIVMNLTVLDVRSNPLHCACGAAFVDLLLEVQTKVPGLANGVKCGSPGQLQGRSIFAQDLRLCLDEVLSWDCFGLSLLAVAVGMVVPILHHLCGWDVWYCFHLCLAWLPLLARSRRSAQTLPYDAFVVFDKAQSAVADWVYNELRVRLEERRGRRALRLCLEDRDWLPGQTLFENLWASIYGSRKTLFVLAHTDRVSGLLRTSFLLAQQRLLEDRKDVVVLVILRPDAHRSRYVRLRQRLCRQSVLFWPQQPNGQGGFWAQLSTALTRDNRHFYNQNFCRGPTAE
# Method in brief: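 HEK293 cells stably expressing mouse TLR9 were grown in DMEM with 10% heat-inactivated FBS. At 80% confluence they were transiently transfected with a SEAP reporter plasmid (100 ng/well, lipofectamine) for 6 h. Medium was then replaced and agonists were added for 18 h. Supernatant SEAP was read with QuantiBlue substrate at 620-645 nm. Results are expressed as fold NF-κB activity over PBS control.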
# [5] = molecular target: T1, Toll-like receptor 9 (Homo sapiens); test: Induction of TLR9-mediated immune stimulation in human PBMC assessed as IL2R production at 10 ug/ml after 24 hrs by luminex multiplex assay (RVb = 0.02 +/- 0.01 ng/ml)
# [6] = molecular target: T1, Toll-like receptor 9 (Homo sapiens); test: Induction of TLR9-mediated immune stimulation in human PBMC assessed as IL2R production at 2 ug/ml after 24 hrs by luminex multiplex assay (RVb = 0.02 +/- 0.01 ng/ml)
# [7] = molecular target: T1, Toll-like receptor 9 (Homo sapiens); test: Induction of TLR9-mediated immune stimulation in human PBMC assessed as RANTES production at 2 ug/ml after 24 hrs by luminex multiplex assay (RVb = 0.05 +/- 0.04 ng/ml)
# [8] = molecular target: T1, Toll-like receptor 9 (Homo sapiens); test: Induction of TLR9-mediated immune stimulation in human PBMC assessed as RANTES production at 10 ug/ml after 24 hrs by luminex multiplex assay (RVb = 0.05 +/- 0.04 ng/ml)
# [9] = molecular target: T1, Toll-like receptor 9 (Homo sapiens); test: Induction of TLR9-mediated immune stimulation in human PBMC assessed as IL1Ralpha production at 10 ug/ml after 24 hrs by luminex multiplex assay (RVb = 0.12 +/- 0.03 ng/ml)
# [10] = molecular target: T1, Toll-like receptor 9 (Homo sapiens); test: Induction of TLR9-mediated immune stimulation in human PBMC assessed as MCP1 production at 2 ug/ml after 24 hrs by luminex multiplex assay (RVb = 0.08 +/- 0.02 ng/ml)
Structure (SMILES),Activity [1],Activity [2],Activity [3],Activity [4],Activity [5],Activity [6],Activity [7],Activity [8],Activity [9],Activity [10]
Cc1cn([C@H]2C[C@H](OCCC(O)CCOP(=O)(S)O[C@H]3C[C@H](n4cc(C)c(=O)[nH]c4=O)O[C@@H]3COP(=O)(S)O[C@H]3[C@@H](O)[C@H](n4ccc(N)nc4=O)O[C@@H]3COP(=O)(S)O[C@H]3C[C@H](n4cc(C)c(=O)[nH]c4=O)O[C@@H]3COP(=O)(S)O[C@H]3C[C@H](n4cc(C)c(=O)[nH]c4=O)O[C@@H]3COP(=O)(S)O[C@H]3C[C@H](n4ccc5c(=O)[nH]c(N)nc54)O[C@@H]3COP(=O)(S)O[C@H]3[C@@H](O)[C@H](n4ccc(N)nc4=O)O[C@@H]3COP(=O)(S)O[C@H]3C[C@H](n4cc(C)c(=O)[nH]c4=O)O[C@@H]3COP(=O)(S)O[C@H]3[C@@H](O)[C@H](n4cnc5c(=O)[nH]c(N)nc54)O[C@@H]3COP(=O)(S)O[C@H]3C[C@H](n4cc(C)c(=O)[nH]c4=O)O[C@@H]3COP(=O)(S)O[C@H]3[C@@H](O)[C@H](n4ccc(N)nc4=O)O[C@@H]3COP(=O)(S)O[C@H]3C[C@H](n4cc(C)c(=O)[nH]c4=O)O[C@@H]3CO)[C@@H](COP(=O)(S)O[C@H]3[C@@H](O)[C@H](n4ccc(N)nc4=O)O[C@@H]3COP(=O)(S)O[C@H]3C[C@H](n4cc(C)c(=O)[nH]c4=O)O[C@@H]3COP(=O)(S)O[C@H]3C[C@H](n4cc(C)c(=O)[nH]c4=O)O[C@@H]3COP(=O)(S)O[C@H]3C[C@H](n4ccc5c(=O)[nH]c(N)nc54)O[C@@H]3COP(=O)(S)O[C@H]3[C@@H](O)[C@H](n4ccc(N)nc4=O)O[C@@H]3COP(=O)(S)O[C@H]3C[C@H](n4cc(C)c(=O)[nH]c4=O)O[C@@H]3COP(=O)(S)O[C@H]3[C@@H](O)[C@H](n4cnc5c(=O)[nH]c(N)nc54)O[C@@H]3COP(=O)(S)O[C@H]3C[C@H](n4cc(C)c(=O)[nH]c4=O)O[C@@H]3COP(=O)(S)O[C@H]3[C@@H](O)[C@H](n4ccc(N)nc4=O)O[C@@H]3COP(=O)(S)O[C@H]3C[C@H](n4cc(C)c(=O)[nH]c4=O)O[C@@H]3CO)O2)c(=O)[nH]c1=O (stereo not given in full),8.94 ng/mL,0.12 ng/mL,0.14 ng/mL,Dose-dependent effect,0.12 ng/mL,0.03 ng/mL,0.31 ng/mL,1.15 ng/mL,63 ng/mL,0.25 ng/mL
Cc1cn([C@H]2C[C@H](O[C@H]3C[C@@H](O)C[C@@H](OP(=O)(S)O[C@H]4C[C@H](n5cc(C)c(=O)[nH]c5=O)O[C@@H]4COP(=O)(S)O[C@H]4[C@@H](O)[C@H](n5ccc(N)nc5=O)O[C@@H]4COP(=O)(S)O[C@H]4C[C@H](n5cc(C)c(=O)[nH]c5=O)O[C@@H]4COP(=O)(S)O[C@H]4C[C@H](n5cc(C)c(=O)[nH]c5=O)O[C@@H]4COP(=O)(S)O[C@H]4C[C@H](n5ccc6c(=O)[nH]c(N)nc65)O[C@@H]4COP(=O)(S)O[C@H]4[C@@H](O)[C@H](n5ccc(N)nc5=O)O[C@@H]4COP(=O)(S)O[C@H]4C[C@H](n5cc(C)c(=O)[nH]c5=O)O[C@@H]4COP(=O)(S)O[C@H]4[C@@H](O)[C@H](n5cnc6c(=O)[nH]c(N)nc65)O[C@@H]4COP(=O)(S)O[C@H]4C[C@H](n5cc(C)c(=O)[nH]c5=O)O[C@@H]4COP(=O)(S)O[C@H]4[C@@H](O)[C@H](n5ccc(N)nc5=O)O[C@@H]4COP(=O)(S)O[C@H]4C[C@H](n5cc(C)c(=O)[nH]c5=O)O[C@@H]4CO)C3)[C@@H](COP(=O)(S)O[C@H]3[C@@H](O)[C@H](n4ccc(N)nc4=O)O[C@@H]3COP(=O)(S)O[C@H]3C[C@H](n4cc(C)c(=O)[nH]c4=O)O[C@@H]3COP(=O)(S)O[C@H]3C[C@H](n4cc(C)c(=O)[nH]c4=O)O[C@@H]3COP(=O)(S)O[C@H]3C[C@H](n4ccc5c(=O)[nH]c(N)nc54)O[C@@H]3COP(=O)(S)O[C@H]3[C@@H](O)[C@H](n4ccc(N)nc4=O)O[C@@H]3COP(=O)(S)O[C@H]3C[C@H](n4cc(C)c(=O)[nH]c4=O)O[C@@H]3COP(=O)(S)O[C@H]3[C@@H](O)[C@H](n4cnc5c(=O)[nH]c(N)nc54)O[C@@H]3COP(=O)(S)O[C@H]3C[C@H](n4cc(C)c(=O)[nH]c4=O)O[C@@H]3COP(=O)(S)O[C@H]3[C@@H](O)[C@H](n4ccc(N)nc4=O)O[C@@H]3COP(=O)(S)O[C@H]3C[C@H](n4cc(C)c(=O)[nH]c4=O)O[C@@H]3CO)O2)c(=O)[nH]c1=O (stereo not given in full),13.6 ng/mL,0.13 ng/mL,0.13 ng/mL,Dose-dependent effect,0.28 ng/mL,0.07 ng/mL,0.93 ng/mL,2.13 ng/mL,97.2 ng/mL,0.29 ng/mL

# Source: ChEMBL document CHEMBL1157912, “Impact of nature and length of linker incorporated in agonists on toll-like receptor 9-mediated immune responses” (J Med Chem, 2010)
